These results are taken from PMC3319382 (Bioorganic & medicinal chemistry, 2011).

The target in test [1] is T1, yeast Rce1p (Saccharomyces cerevisiae, UniProt Q03530).
T1 sequence (Q03530 1-315): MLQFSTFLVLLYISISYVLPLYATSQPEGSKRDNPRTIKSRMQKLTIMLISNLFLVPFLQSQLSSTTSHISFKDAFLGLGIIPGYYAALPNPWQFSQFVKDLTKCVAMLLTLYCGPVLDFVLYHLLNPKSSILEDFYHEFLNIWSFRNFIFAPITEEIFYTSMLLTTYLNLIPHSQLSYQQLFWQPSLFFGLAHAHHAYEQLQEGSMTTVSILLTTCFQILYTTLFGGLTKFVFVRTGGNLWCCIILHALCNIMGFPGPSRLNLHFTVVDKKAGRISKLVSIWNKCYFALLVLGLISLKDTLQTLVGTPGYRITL
Conditions: ref [12], [13]; cited from earlier work.

For test [2], the target named is T1, yeast Rce1p. The experiment in a line: fluorescence-based CAAX proteolysis kinetic assay. Type of test: biochemical. In outline: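 Enzyme source was carbonate-washed membranes from S. cerevisiae overexpressing yeast Rce1p as sole CAAX protease, diluted in 100 mM Hepes pH 7.5, 5 mM MgCl2 and preincubated 10 min at 30 °C. The final mix held 0.25 mg/mL membrane protein and a 10-point substrate series (0–45 or 0–50 μM) in triplicate wells. Read at 340/420 nm every 30–60 s for 1 h at 30 °C. Product was quantified against trypsin-cleaved standard curves.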

Test [3] concerns the target Ras Converting Enzyme 1 (Rce1p), HA-epitope tagged, yeast (S. cerevisiae) (UniProt Q03530). The test can be described thus: cross-linking.

Entries after “also recorded” stand apart in the source; their conditions may differ.

With `c1cnc2c(c1)ccc1cccnc12` [1,10-phenanthroline], on yeast Rce1p [1], the “inhibition of yeast Rce1p” value is “inhibited”.

Turning to `[Zn]` [zinc], the “inhibition of yeast Rce1p” value at yeast Rce1p [1] is given as “inhibited”.

As for Abz-KSKTKC(C10BP)K(Dnp)IM [Peptide 6], at yeast Rce1p [2] (Rce1p-enriched membranes 0.25 mg/mL, pH 7.5, 30 °C, Hill Equation fit, n=5), the “h (Hill coefficient)” value was found to be 1.8. Also, the Vmax/KM at yeast Rce1p [2] (Rce1p-enriched membranes 0.25 mg/mL, pH 7.5, 30 °C, n=5) is recorded as 8.9×10^−5 L/min/mg protein. Moreover, on yeast Rce1p [2] (compared with 2), the “efficiency (Vmax/KM) of Rce1p processing, fold lower than 2” value is reported as 10 -fold and the “maximal processing rate (Vmax), fold less than 2” value is given as “approximately 7 -fold”. For the same compound, on yeast Rce1p [2] (compared with 4), the “efficiency (Vmax/KM) of Rce1p processing compared with 4” value is “approximately double that of 4; also recorded: increased approximately two-fold” and the “maximal processing rate (Vmax), fold greater than 4” value is 9 -fold. Moreover, the “Rce1p substrate” value on yeast Rce1p [2] (fluorescence-based kinetic evaluation) was “could serve as a substrate for Rce1p”. Also, the “binding affinity, fold less than that of 4” value at yeast Rce1p [2] (from KM, compared with 4) is 4 -fold.

“Peptide 2, Abz-KSKTKC(farnesyl)K(Dnp)IM, internally quenched fluorogenic farnesylated substrate based on the K-Ras4b C-terminal sequence”: in test [3], the percent labeling of Rce1p by 14 (15 μM) left with 50 μM 2 was determined as 84% and the percent labeling of Rce1p by 14 (15 μM) left with 100 μM 2 was 7%.

Take “Peptide 9, Biotin-K(Dde)KSKTKC(C10BP)K(Dnp)IM”: the fold labeling efficiency against probe 8 (fold less than 8) in test [3] came to 4.
